# proCasp3 act: procaspase-3 (human) activation. activation, % at 8.5 µM. AID 463141. 330,000 tested, 0.11% active. recombinant procaspase-3 D3A, Ac-DEVD-pNA absorbance 405 nm. P42574;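 active = activation above the mean of all tested compounds plus 3 SD, cut at about 21% in these data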;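 also: 0% = DMSO alone and 100% = DMSO wells spiked with extra 5 µM PC-3 D3A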
# Target sequence (P42574 whole entry D9A/D28A/D175A): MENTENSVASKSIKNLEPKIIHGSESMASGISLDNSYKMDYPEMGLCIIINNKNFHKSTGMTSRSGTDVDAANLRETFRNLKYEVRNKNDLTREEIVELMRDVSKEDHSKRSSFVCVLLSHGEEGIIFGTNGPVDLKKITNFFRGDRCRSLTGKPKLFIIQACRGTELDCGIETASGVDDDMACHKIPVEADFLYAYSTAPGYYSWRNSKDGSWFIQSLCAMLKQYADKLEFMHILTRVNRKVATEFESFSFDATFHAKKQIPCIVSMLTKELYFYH
#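 Assay system – Procaspase-3 D3A mutant, all three cleavage aspartates alanine · Controls – DMSO-only low control, 5 µM PC-3 D3A high control · Schedule – 1 h compound preincubation, 2 h substrate hydrolysis at 25 °C · Signal – 405 nm absorbance of p-nitroaniline, reads at 0 and 120 min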
# proCasp7 act: activates human procaspase-7, counter-screen for procaspase-3 activators; recombinant procaspase-7, Ac-DEVD-pNA absorbance 405 nm; D23A/D198A/D206A triple mutant, cannot self-cleave; scale: DMSO 0, 5 µM enzyme 100; AID 463210; activation, % at 8.5 µM; 330,000 tested, 0.093% active;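 active = percent activation above the screen-wide mean plus 3 SD, cut at about 25% in these data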
# Target sequence (P55210 whole entry D23A/D198A/D206A): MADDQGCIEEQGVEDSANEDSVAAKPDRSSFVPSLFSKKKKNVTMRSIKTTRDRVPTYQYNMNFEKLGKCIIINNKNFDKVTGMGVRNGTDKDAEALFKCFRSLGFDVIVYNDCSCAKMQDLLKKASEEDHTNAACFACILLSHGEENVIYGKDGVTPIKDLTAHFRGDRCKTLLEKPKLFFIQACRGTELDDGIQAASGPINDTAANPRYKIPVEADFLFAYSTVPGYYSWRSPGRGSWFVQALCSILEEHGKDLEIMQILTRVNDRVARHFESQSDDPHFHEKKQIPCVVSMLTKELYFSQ
#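 Replicates: singlicate. Assay system: Procaspase-7 triple mutant (PC-7 D3A). Signal: 405 nm absorbance of p-nitroaniline. Times: 1 h preincubation, 2 h reaction. Buffer or medium: Zinc-free HEPES pH 7.4 with 300 mM NaCl, 0.01% Triton X-100. Also added: DEVD-pNA substrate. Benchmarks: DMSO wells as 0%, DMSO with 5 µM added PC-7 as 100%.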
# Arr AP2 block: blocks beta-arrestin peptide binding to AP2 adaptin; inhibition, % at 10 µM; FITC-arrestin peptide / GST-AP2 beads, flow cytometry; AP2 beta2 appendage carries R879A mutation; AID 504490; 340,000 tested, 0.31% active;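 active = inhibition above a set limit, near 3 SD of compounds lacking own fluorescence, cut at about 54% in these data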;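 also: plate controls were DMSO wells for no effect and 5 µM unlabelled arrestin peptide for full effect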
#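 Measured by: flow cytometry, FL1 (488/535 nm); Material: AP2 appendage R879A on GSH beads; Evaluation: percent response; Timing: pre-incubation 12 min, peptide binding 1 h, room temperature; Also added: 50 nM FITC-arrestin peptide; Medium: PBS with 0.05% Tween 20 and 0.1% BSA.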
# PLC-gamma1 inh: blocks human PLC-gamma1 enzyme activity; P19174; purified PLC-gamma1, fluorogenic substrate, fluorescence; inhibition, % at 12.2 µM; 370,000 tested, 0.84% active; AID 720700; in the data active = inhibition above about 9.5%
# sPLA2-III inh: Blocks human group III sPLA2 activity; AID 743126; QFRET BODIPY PC-A2 liposome hydrolysis, fluorescence; inhibition, % at 12.2 µM; 370,000 tested, 0.56% active;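 active = inhibition above mean plus 3 SD of compounds lying within the high and low control bounds, cut at about 19% in these data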;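 also: 0% = median of test compound wells and 100% = no enzyme DMSO wells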
# PLC-beta3 inh: PLC-beta3 (human) inhibition, primary screen | Q01970 | Purified PLC-beta3, fluorogenic substrate, fluorescence | inhibition, % at 12.2 µM | 370,000 tested, 0.18% active | AID 720704; in the data active = inhibition above about 11%;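 also: 0% = median of compound wells on plate and 100% = full blocker control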
# hGIII sPLA2 conf: human GIII-sPLA2 inhibition, confirmation | 2,000 tested, 34% active | shares compounds with sPLA2-III inh | inhibition, % at 12.2 µM | recombinant hGIII-sPLA2, BODIPY PC-A2 QFRET fluorescence | AID 743280;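 active = mean inhibition across triplicates above the hit cutoff set in the earlier primary screen, cut at about 19% in these data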;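 also: 0% = enzyme with DMSO and 100% = DMSO wells lacking enzyme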
# BODIPY interf: counter-screen for HGIII-sPLA2 inhibitors: 535nm fluorescence interference. 2,000 tested, 8.5% active. AID 743282. inhibition, % at 12.2 µM. shares compounds with sPLA2-III inh. BODIPY FL product fluorescence interference, QFRET;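 active = average inhibition above the solvent-only control mean plus 3 SD, cut at about 6% in these data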;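 also: 0% = DMSO with substrate plus product and 100% = DMSO with substrate alone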
# 535nm interf DR: 535nm optical interference dose response, HGIII-sPLA2 counter-screen; BODIPY FL product fluorescence interference, cell-free; IC50, µM; shares compounds with sPLA2-III inh; 240 tested, under 10 active; AID 743455;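 active = IC50 at or below 10 µM; inactive = IC50 above 10 µM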
# An asterisk follows results filed as active; i = inactive; nt = not tested or not shown. This is a sample that favours compounds with a hit; in the whole collection about 1.9% have one here.
SMILES,proCasp3 act,proCasp7 act,Arr AP2 block,PLC-gamma1 inh,sPLA2-III inh,PLC-beta3 inh,hGIII sPLA2 conf,BODIPY interf,others
CCOc1ccc2nc(Cl)c(C3CC(c4ccco4)=NN3S(=O)(=O)c3ccccc3)cc2c1 (stereo not given),8.4,-2.4,-4.8,-77.8,28.6*,-91.3,1.7,-13.0,
Cc1ccccc1NC(=O)CCS(=O)(=O)c1ccccc1,nt,nt,nt,-1.5,4.6,0.2,nt,nt,
Cc1ccc2nc(N)nnc2c1,nt,nt,nt,1.7,1.2,-0.7,nt,nt,
CCc1c(C)sc(NC(=O)c2cccs2)c1C#N,-0.8,-14.4,13.8,-87.5,20.3*,-189.7,25.3*,-3.1,
CCOc1ccc(C(=O)Nc2nncs2)cc1OCC,10.8,12.3,-12.8,9.4,21.6*,-0.6,-1.9,0.9,
Nc1ccc(C(=O)Oc2ccc([N+](=O)[O-])cc2)cc1,-6.6,2.2,-4.2,3.1,22.8*,1.3,2.9,-2.6,
Cc1ccc(-c2csc(N3CCN(c4cc5c(cc4Cl)nc(C(C)N)n5CCCO)CC3)n2)cc1 (stereo not given),1.4,8.0,22.2,-14.2,22.8*,-24.0,19.7*,-2.9,
C/C(=N\Nc1ncc(Cl)cc1Cl)c1ccc2c(c1)OCO2,0.8,-11.7,4.6,0.1,19.7*,-9.0,3.9,-4.6,
Cn1c(CNc2cccc(Cl)c2)nnc1SCC(=O)OC1CCCCC1,-3.2,-4.6,-2.3,-1.2,-3.7,-3.7,nt,nt,
COc1ccc(NC(=O)NNC(=O)c2ccc3ccccc3c2O)cc1OC,-1.6,-2.3,-11.4,-66.8,28.1*,-112.5,28.0*,0.5,535nm interf DR=>122
COc1ccc(NC(C)=O)c2nc(C)c(C)nc12,3.4,-1.2,8.4,-2.5,-1.0,-1.4,nt,nt,
COc1ccccc1N(C(C)=O)C1=C(Cl)C(=O)c2ccccc2C1=O,nt,nt,nt,-51.1,20.7*,-73.5,38.0*,5.8,535nm interf DR=>122
COc1ccccc1NC(=O)NNC(=O)c1ccc2ccccc2c1O,nt,nt,-5.3,-73.9,30.0*,-107.6,35.9*,5.4,535nm interf DR=>122
CCCC(=O)Nc1c(-c2ccccc2)c(=O)c(C)nn1-c1ccccc1,-8.5,4.2,4.2,6.2,20.1*,2.0,-2.6,-6.6,
O=[N+]([O-])c1ccccc1CNC(Cc1ccccc1)c1ccccc1 (stereo not given),1.2,-9.7,1.2,-4.6,23.5*,-6.6,2.4,-11.2,
CCCCSCCCNC(=O)c1ccc(CS(=O)(=O)c2ccc(OC)cc2)o1,2.2,1.9,-2.9,1.9,-5.5,-0.6,nt,nt,
CCN(CC)C(=O)c1cccc(-c2csc(C(NC(C)=O)c3cccc(OC)c3)n2)c1 (stereo not given),nt,nt,nt,-2.0,-7.8,-5.6,nt,nt,
CCCCn1c(N)c(N(CCOC)C(=O)CN2C(=O)C3CCCCC3C2=O)c(=O)[nH]c1=O (stereo not given),-0.5,11.8,-5.2,-0.5,9.1,-5.0,nt,nt,
Cc1ccc(-c2nc3ncccn3c2NC(=O)c2ccc(F)cc2)cc1,nt,nt,nt,-355.5,-2.0,-431.7,nt,nt,
O=C(CCc1ccccc1)N[C@H]1[C@H](OC(=O)c2ccc3ccccc3n2)CCC[C@@]12C(=O)N(Cc1ccccc1)c1ccccc12,nt,nt,nt,2.0,-11.0,-2.6,nt,nt,
Cc1nc2ccccc2c(=O)n1NC(=O)c1cccc(Cl)c1,2.0,10.0,-8.2,-1.7,-3.3,-5.3,nt,nt,
CCOC(=O)c1c(S(=O)(=O)NCC2CCN(CCc3cccs3)CC2)c(C)n(C)c1C,1.0,1.2,3.0,-1.6,-11.2,2.3,nt,nt,
COc1ccc2c(c1)C1NC(=S)N[C@@](C)(O2)C1C(=O)Nc1ccccc1 (stereo not given in full),7.2,2.1,-20.6,-2.0,20.9*,0.5,23.9*,-3.3,
Cc1cc2ncn(N)c2cc1C,3.1,2.1,-1.1,4.2,90.4*,4.9,-1.2,-6.7,
CC1(C)CC(=O)C(Sc2ccccc2C(=O)O)=C(O)C1,-1.5,-7.8,28.4,2.2,22.7*,1.3,2.9,-8.1,
SMILES,proCasp3 act,proCasp7 act,Arr AP2 block,PLC-gamma1 inh,sPLA2-III inh,PLC-beta3 inh,hGIII sPLA2 conf,BODIPY interf,others
O=C(c1cc(C2CC2)nn1-c1ccccc1)N1CCN(Cc2ccccc2)CC1,nt,nt,nt,0.5,-4.7,2.1,nt,nt,
CCCC(=O)N1CCC1(C)C(=O)Nc1cc(OC)c(OC)c(OC)c1 (stereo not given),nt,nt,nt,-0.5,11.4,2.1,nt,nt,
O=C(O)c1cc(C(=O)O)cc(-c2ccc(/C=c3/sc4nc5ccccc5n4c3=O)o2)c1,nt,nt,16.5,nt,nt,nt,nt,nt,
O=C(NCCc1ccccc1)OCc1cn(-c2ccc(F)cc2)nn1,nt,nt,nt,-1.4,7.6,-5.1,nt,nt,
CN(C)S(=O)(=O)c1ccc(C(=O)Oc2coc(CSc3ncccn3)cc2=O)cc1,-3.2,-5.7,-4.4,6.0,0.1,-1.3,nt,nt,
Cc1c(C(=O)NNC(=S)Nc2cccc(Cl)c2)nnn1-c1ccccc1,-6.0,-14.2,10.2,-1.0,31.3*,-1.0,34.1*,9.3*,
COC(=O)c1nc(NNC(=O)c2ccccc2)sc1-c1ccccc1,-17.9,-12.4,-7.0,3.7,30.4*,-7.7,30.3*,0.3,
O=C1NCCC/C1=N/Nc1cc(F)ccc1F,-4.9,4.8,10.1,2.0,3.6,-4.0,nt,nt,
COc1ccc(NCc2ccc([N+](=O)[O-])s2)c(OC)c1,-8.9,-19.3,25.8,-0.2,24.8*,-4.7,13.0,3.2,
O=C(OCn1nnc2ccccc2c1=O)c1cc(-c2ccccc2)nc2ccccc12,10.0,3.6,-5.2,0.5,23.4*,2.4,-3.6,-1.5,
O=c1cc(-c2ccccc2)cc(-c2ccccc2)n1O,12.1,2.3,4.5,-3.3,21.4*,-3.4,12.3,-10.4,
Cc1ccccc1C(=O)NNC(=S)NC(=O)c1cccs1,-8.3,-18.6,1.1,-0.6,33.8*,-9.4,38.9*,-4.7,535nm interf DR=>122
Cc1cc2nc(-c3nnnn3C3CCCCC3)c(=O)[nH]c2cc1C,nt,nt,nt,-83.1,-9.2,-109.4,nt,nt,
O=C(NC(=S)Nc1ccccc1N1CCCC1)c1ccc([N+](=O)[O-])cc1,-4.4,-4.6,0.8,6.3,31.4*,3.3,33.5*,3.9,535nm interf DR=>122
CO/N=C/CC(=O)c1cnc(-c2ccc(Cl)cc2)s1,1.4,-2.9,35.3,-13.4,-5.0,-15.0,nt,nt,
C/C(=N\NC(=S)NC(C)C)c1ccc(Cl)c([N+](=O)[O-])c1,-1.6,7.7,11.4,5.0,19.9*,-11.8,19.3*,5.3,
